DAGLB inhibitor: diacylglycerol lipase beta (human) inhibition; HEK293T DAGLB membrane lysate, EnzChek fluorogenic substrate; inhibition, % at 5.17 µM; actives 0.059% (n = 340,000); AID 504411; in the data active = inhibition above about 34%;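 also: 0% = enzyme with vehicle and 100% = wells lacking enzyme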
TCR-CD3 inh: blocks the human TCR-CD3 interaction. inhibition, % at 9.4 µM. actives 0.37% (n = 360,000). AID 651800. TAMRA-labeled TCR probe fluorescence, biochemical;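 also: recombinant mutant TCR 2C K166C tagged with TAMRA read by polarization; 0% = receptor in buffer alone and 100% = receptor with positive control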
SIAE inh: blocks human sialic acid acetylesterase. Q9HAT2. SIAE FP-Rh probe binding, fluorescence polarization. inhibition, % at 9.66 µM. actives 0.69% (n = 370,000). AID 1053197;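 active = inhibition above a cutoff: mean of compounds within the control limits plus 3 SD of those, cut at about 17% in these data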;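 also: 0% = plate median of compound wells and 100% = probe without SIAE protein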
Target sequence (Q9HAT2 whole entry, looked up): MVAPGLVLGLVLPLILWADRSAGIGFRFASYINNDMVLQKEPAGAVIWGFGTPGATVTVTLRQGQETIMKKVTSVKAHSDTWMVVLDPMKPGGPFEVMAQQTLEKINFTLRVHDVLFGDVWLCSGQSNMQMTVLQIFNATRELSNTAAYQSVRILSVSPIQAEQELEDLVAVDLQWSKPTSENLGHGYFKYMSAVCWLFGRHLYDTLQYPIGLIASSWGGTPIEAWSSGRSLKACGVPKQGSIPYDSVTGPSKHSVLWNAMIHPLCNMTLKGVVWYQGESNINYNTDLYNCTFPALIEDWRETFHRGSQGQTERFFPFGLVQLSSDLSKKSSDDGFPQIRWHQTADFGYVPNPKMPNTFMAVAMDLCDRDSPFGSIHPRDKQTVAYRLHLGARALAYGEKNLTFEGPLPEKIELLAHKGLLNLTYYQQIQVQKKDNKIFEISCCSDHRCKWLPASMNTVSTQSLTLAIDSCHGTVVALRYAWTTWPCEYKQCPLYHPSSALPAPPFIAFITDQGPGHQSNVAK
HTRA1 inhibitor: HTRA1 (human) protease inhibition; actives 0.5% (n = 340,000); inhibition, % at 5.96 µM; recombinant HTRA1, FP-rhodamine activity-based probe, fluorescence polarization; AID 504803; in the data active = inhibition above about 36%;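 also: 0% = enzyme with DMSO and 100% = wells lacking enzyme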
ABHD4 inh: inhibits mouse alpha/beta hydrolase domain 4. Q8VD66. purified mABHD4, FP-Rh probe fluorescence polarization. inhibition, % at 8.92 µM. actives 0.54% (n = 370,000);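 active = inhibition exceeding the mean over every tested compound plus 3 SD, cut at about 30% in these data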;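 also: 0% = plate median of compound wells and 100% = S159A mutant with DMSO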
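system = mouse ABHD4 enzyme, wild type | medium = HEPES pH 7.0, NaCl, Pluronic buffer | also added = FP-Rh probe | incubation = Enzyme–compound pre-incubation 45 min, then probe 60 min, both 25 °C | technique = fluorescence polarization, excitation 525 nm, emission 598 nm, BODIPY TMR filters | controls = S159A mutant high control, sample median low control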
HTRA1 inh conf: confirmation of human HTRA1 inhibitors; shares compounds with HTRA1 inhibitor; recombinant HTRA1, FP-rhodamine activity-based probe, fluorescence polarization; inhibition, % at 5.96 µM; actives 66% (n = 1,600);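 active = mean inhibition over three repeats above a set limit taken from the earlier primary screen, cut at about 37% in these data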;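 also: 0% = HTRA1 with DMSO and 100% = wells lacking HTRA1; inhibitors block probe binding so polarization drops and inhibition rises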
BSA probe FL: counter-screen for TCR-CD3 interaction inhibitors: BSA probe; TAMRA-labeled BSA probe fluorescence counterscreen; actives 10% (n = 1,200); inhibition, % at 9.4 µM; AID 652035; shares compounds with TCR-CD3 inh; in the data active = inhibition above about 23%;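 also: 0% = buffer low control and 100% = reference high control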
TCR-CD3 inh conf: confirmation of human TCR-CD3 interaction inhibitors; shares compounds with TCR-CD3 inh; TAMRA-labeled TCR probe fluorescence binding assay; inhibition, % at 9.4 µM; actives 48% (n = 1,200)
ABHD4 confirm: confirmation of mouse ABHD4 inhibitors. shares compounds with ABHD4 inh. purified mABHD4, FP-Rh probe fluorescence polarization. inhibition, % at 8.92 µM. actives 55% (n = 1,800);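 active = mean inhibition across replicates above the hit cutoff set in the primary screen, cut at about 30% in these data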;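 also: 0% = wild-type ABHD4 with DMSO and 100% = catalytically dead S159A mutant with DMSO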
Starred values were filed as active, the others as inactive; x = no result shown; ! = repeats disagree. Compounds with a hit are over-represented: about 1.6% of the library has one in this group of screens. Rule as the data show it, unless noted: active = inhibition above about 19%; inactive = the rest.

SMILES | DAGLB inhibitor | TCR-CD3 inh | SIAE inh | HTRA1 inhibitor | ABHD4 inh | HTRA1 inh conf | ABHD4 confirm | others
O=C(O)C(Cc1ccccc1)N1C(=O)/C(=C/C=C/c2ccco2)SC1=S (stereo not drawn) | 10.6 | 15.9 | 11.2 | 36.9* | 41.8* | 14.8 | -67.2
O=C1c2c(O)ccc(O)c2C(=O)c2c(NCCNCCO)ccc(NCCNCCO)c21 | 10.9 | -6.8 | 11.2 | 72.0* | 32.9*! | 58.7* | 37.4*
Clc1ccc(C2Nc3cccc4cccc(c34)N2)cc1 | 3.4 | 1.0 | 1.3 | 3.0 | 7.1 | x | x
Cc1ccc(O)c(N=CC2=C(O)c3ccccc3C2=O)c1 | 11.5 | 11.6 | -0.6 | 43.6* | 34.0* | 75.8* | 46.4*
O=C1c2cc(O)cc(O)c2C(=O)c2c1cc(O)c([C@@H](CO)CCO)c2O | 23.3 | 6.1 | 10.1 | 39.1* | 56.4* | 20.1 | 51.1*
O=C1C=CC(=O)N1c1ccc2ccccc2c1 | 2.7 | 5.7 | -2.6 | -22.0 | -4.6 | x | x
COC(=O)CCC(=O)OC1(C)C(=O)C=C2C=C(c3ccsc3)OC=C2C1=O (stereo not drawn) | 6.1 | x | x | 30.2 | x | x | x
O=C1c2ccccc2C(=O)c2c(/C=C/N3CCCCC3)ccnc21 | 5.6 | 7.3 | 10.6 | 60.9* | 46.3* | 64.3* | 36.3*
Cc1cc(C)c2nc(NNC(=O)c3cc(=O)c4ccccc4o3)sc2c1 | 22.3 | -6.7 | 1.6 | 69.2* | 39.7* | 58.7* | 61.2*
CNc1ccc(Br)cc(C(=O)/C=C/c2cccc(OC)c2OC)c1=O | 4.6 | 9.8 | 12.0 | 39.2* | 39.0* | 31.9 | 33.8*
COc1cccc2c1C(=O)c1c(O)c3c(c(O)c1C2=O)C[C@@](O)(C(C)=O)C[C@@H]3O[C@H]1C[C@H](N)[C@H](O)[C@H](C)O1 | -17.9 | 161.8* | 44.8* | 72.2* | 61.8* | 74.4* | 47.6* | BSA probe FL=183.0*;TCR-CD3 inh conf=150.3*
CSC1=NC(C)(C)C=C(/C=C/c2ccc(Cl)cc2Cl)N1 | -3.1 | 8.9 | -5.1 | -12.7 | -12.2 | x | x
CNc1ccccc1/C(O)=C(\C#N)C(=O)NCc1cccc2ccccc12 | x | x | -2.6 | x | -8.5 | x | x
O=C(OCc1cn(Cc2cccc(Cl)c2)nn1)N1CCCC1 | x | x | -9.4 | x | -0.6 | x | x
CN(C)c1ccc(N/C=C/C(=O)c2ccccc2)cc1 | 12.9 | 8.4 | 0.8 | 54.4* | 45.5* | 4.9 | -14.6
N#C/C(=C\c1cccnc1)C(=O)Nc1ccccc1 | 0.9 | 3.9 | 2.5 | -0.3 | -4.3 | x | x
COC(=O)C1CCN(C2CN(Cc3cn(Cc4ccc(C(F)(F)F)cc4)nn3)S(=O)(=O)C2)CC1 (stereo not drawn) | x | 2.1 | 0.1 | x | 0.1 | x | x
O=C(NN1C(=O)/C(=C/C=C/c2ccco2)SC1=S)c1ccccc1O | 14.6 | -0.2 | 9.7 | 39.6* | 30.8* | 19.2 | -26.2
CN1CCc2cccc3c2[C@H]1Cc1ccc(O)c(O)c1-3 | 1.9 | -7.5 | 18.4*! | 59.1* | 88.3* | 50.4* | 27.8
CC1CCCCC1NC(=O)COC(=O)c1c2c(nc3ccccc13)/C(=C/c1ccco1)CC2 (stereo not drawn) | 25.7 | 9.9 | 17.0 | 80.7* | 38.2* | 22.8 | 20.3
O=C(NCc1ccccc1Cl)C1CCCN(c2nc3ccccc3o2)C1 (stereo not drawn) | x | x | 1.7 | x | 4.8 | x | x
C[C@H](CO)N1C[C@H](C)[C@@H](CN(C)C(=O)Nc2ccc3c(c2)OCO3)OCc2cn(nn2)CCCC1=O | x | 4.8 | 6.8 | x | 2.1 | x | x
COc1ccc(Nc2c([N+](=O)[O-])ccc3c2=NC2(CCCCC2)N=3)cc1 | 31.7 | -5.3 | 4.8 | 54.7* | 30.5* | 51.9* | 40.3*
Cc1ccccc1CN1CCCCC(NC(=O)c2ccc(-c3ccccc3)cc2)C1=O (stereo not drawn) | x | x | -6.6 | x | -13.1 | x | x
Cn1c(-c2ccsc2)c(-c2cccs2)c2cc(-c3ccc4[nH]ccc4c3)ccc21 | -5.4 | -3.7 | 2.5 | 21.9 | 2.1 | x | x
CC(C)C[C@@H]1COc2cccc(N3CCCC3)c2S(=O)(=O)N1 | x | 0.6 | 2.8 | x | 2.4 | x | x

Screening data: PubChem BioAssay, The Scripps Research Institute Molecular Screening Center
